Measured values reported in ChEMBL document CHEMBL4033712, “Synthesis and biological evaluation of new C-12(α/β)-(N-) sulfamoyl-phenylamino-14-deoxy-andrographolide derivatives as potent anti-cancer agents” (Bioorg Med Chem Lett, 2017).

Tests used:
Type in all cases: functional
SF-539 [1] = assay: Growth inhibition of human SF539 cells incubated for 48 hrs by sulforhodamine B assay; conditions: SF-539, 48 h
Procedure, shortened: (§1)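 NCI 60 human tumour cell line panel, five-dose study at 0.01, 0.1, 1, 10 and 100 µM, 48 h incubation. Sulforhodamine B protein-binding dye end point. GI50 (50% decrease in net cell growth), TGI (total growth inhibition) and LC50 (net 50% loss of initial cells) read from log concentration versus % growth inhibition curves.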

KM12 = assay: Growth inhibition of human KM12 cells incubated for 48 hrs by sulforhodamine B assay; conditions: KM12, 48 h
Procedure, shortened: (§2)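 NCI-60 five-dose screen at 0.01, 0.1, 1, 10 and 100 µM, 48 h incubation, sulforhodamine B end point. GI50 (50% decrease in net growth), TGI (total growth inhibition) and LC50 (net 50% loss of initial cells) taken from log concentration versus % growth inhibition curves.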

IGROV-1 = assay: Growth inhibition of human IGROV1 cells incubated for 48 hrs by sulforhodamine B assay; conditions: IGROV-1, 48 h; procedure, shortened: as §2
SF-268 = assay: Growth inhibition of human SF268 cells incubated for 48 hrs by sulforhodamine B assay; conditions: SF-268, 48 h; procedure, shortened: as §1
MDA-MB-231 = assay: Growth inhibition of human MDA-MB-231 cells incubated for 48 hrs by sulforhodamine B assay; conditions: MDA-MB-231, 48 h; procedure, shortened: as §2
SK-OV-3 = assay: Growth inhibition of human SKOV3 cells incubated for 48 hrs by sulforhodamine B assay; conditions: SK-OV-3, 48 h; procedure, shortened: as §1
UACC-62 = assay: Growth inhibition of human UACC62 cells incubated for 48 hrs by sulforhodamine B assay; conditions: UACC-62, 48 h; procedure, shortened: as §1
SNB-75 = assay: Growth inhibition of human SNB75 cells incubated for 48 hrs by sulforhodamine B assay; conditions: SNB-75, 48 h; procedure, shortened: as §1
SK-MEL-5 = assay: Growth inhibition of human SK-MEL-5 cells incubated for 48 hrs by sulforhodamine B assay; conditions: SK-MEL-5, 48 h; procedure, shortened: as §1
NCI-H23 = assay: Growth inhibition of human NCI-H23 cells incubated for 48 hrs by sulforhodamine B assay; conditions: NCI-H23, 48 h; procedure, shortened: as §2
MCF7 = assay: Growth inhibition of human MCF7 cells incubated for 48 hrs by sulforhodamine B assay; conditions: MCF7, 48 h; procedure, shortened: as §2
DU-145 = assay: Growth inhibition of human DU145 cells incubated for 48 hrs by sulforhodamine B assay; conditions: DU-145, 48 h; procedure, shortened: as §2
MDA-MB-435 = assay: Growth inhibition of human MDA-MB-435 cells incubated for 48 hrs by sulforhodamine B assay; conditions: MDA-MB-435, 48 h; procedure, shortened: as §2
A549 = assay: Growth inhibition of human A549/ATCC cells incubated for 48 hrs by sulforhodamine B assay; conditions: A549, 48 h; procedure, shortened: as §2
HCT-15 = assay: Growth inhibition of human HCT15 cells incubated for 48 hrs by sulforhodamine B assay; conditions: HCT-15, 48 h; procedure, shortened: as §2
UO-31 = assay: Growth inhibition of human UO31 cells incubated for 48 hrs by sulforhodamine B assay; conditions: UO-31, 48 h; procedure, shortened: as §1
HCT-116 = assay: Growth inhibition of human HCT116 cells incubated for 48 hrs by sulforhodamine B assay; conditions: HCT-116, 48 h; procedure, shortened: as §2
HOP-92 = assay: Growth inhibition of human HOP92 cells incubated for 48 hrs by sulforhodamine B assay; conditions: HOP-92, 48 h; procedure, shortened: as §2
MOLT-4 = assay: Growth inhibition of human MOLT4 cells incubated for 48 hrs by sulforhodamine B assay; conditions: MOLT-4, 48 h; procedure, shortened: as §2
HCC 2998 = assay: Growth inhibition of human HCC2998 cells incubated for 48 hrs by sulforhodamine B assay; conditions: HCC 2998, 48 h; procedure, shortened: as §2
SK-MEL-28 = assay: Growth inhibition of human SK-MEL-28 cells incubated for 48 hrs by sulforhodamine B assay; conditions: SK-MEL-28, 48 h; procedure, shortened: as §1
SN12C = assay: Growth inhibition of human SN12C cells incubated for 48 hrs by sulforhodamine B assay; procedure, shortened: as §1
SF-539 [2] = assay: Anticancer activity against human SF539 cells assessed as cell growth at 10 uM after 48 hrs by sulforhodamine B assay relative to control; conditions: SF-539, 48 h, read-out: Activity
Procedure, shortened: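 Single-dose NCI-60 panel screen: compound added at 10 µM and the culture incubated 48 h. The end point was read by protein staining with sulforhodamine B. The value is percent growth of treated cells relative to untreated control cells, reported as a mean graph across the panel.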

NCI-H226 = assay: Growth inhibition of human NCI-H226 cells incubated for 48 hrs by sulforhodamine B assay; conditions: NCI-H226, 48 h; procedure, shortened: as §2
COLO 205 = assay: Growth inhibition of human COLO205 cells incubated for 48 hrs by sulforhodamine B assay; conditions: COLO 205, 48 h; procedure, shortened: as §2
NCI/ADR-RES = assay: Growth inhibition of human NCI/ADR-RES cells incubated for 48 hrs by sulforhodamine B assay; procedure, shortened: as §2
HOP-62 = assay: Growth inhibition of human HOP62 cells incubated for 48 hrs by sulforhodamine B assay; conditions: HOP-62, 48 h; procedure, shortened: as §2
RPMI-8226 = assay: Growth inhibition of human RPMI8226 cells incubated for 48 hrs by sulforhodamine B assay; conditions: RPMI-8226, 48 h; procedure, shortened: as §1
[3] = read-out: LC50 (the source's name)

In the case of `C=C1CC[C@@H]2[C@](C)(COC(C)=O)[C@H](OC(C)=O)CC[C@@]2(C)[C@H]1CC(Nc1ccc(S(=O)(=O)Nc2ncccn2)cc1)C1=CCOC1=O` (stereo partly specified), the GI50 (SF-539 [1]) is reported as 1.5 µM, the TGI (SF-539 [1]) is reported as 2.94 µM and the CC50 (SF-539 [1]; [3]) is reported as 5.78 µM. For the same molecule, the GI50 (KM12) was 2.33 µM, the TGI (KM12) was 5.54 µM and the CC50 (KM12; [3]) was 17.8 µM. The GI50 (IGROV-1) was 2.04 µM, the TGI (IGROV-1) was 4.41 µM and the CC50 (IGROV-1; [3]) was 9.53 µM. For the same molecule, the GI50 (SF-268) was 1.93 µM, the TGI (SF-268) was 4.16 µM and the CC50 (SF-268; [3]) was 8.97 µM. It also gave a GI50 (MDA-MB-231) of 1.95 µM, an LC50 (concentration giving net 50% loss of initial cells) (MDA-MB-231) of 7.91 µM and a TGI (MDA-MB-231) of 3.93 µM. For the same molecule, the GI50 (SK-OV-3) was 6.27 µM, the TGI (SK-OV-3) was 18.3 µM and the CC50 (SK-OV-3; [3]) was 42.8 µM. For the same molecule, the GI50 (UACC-62) was 1.11 µM, the TGI (UACC-62) was 2.56 µM and the CC50 (UACC-62; [3]) was 5.91 µM. It also gave a GI50 (SNB-75) of 1.27 µM, a TGI (SNB-75) of 3.23 µM and a CC50 (SNB-75; [3]) of 8.2 µM. It also gave a GI50 (SK-MEL-5) of 1.9 µM, a TGI (SK-MEL-5) of 3.85 µM and a CC50 (SK-MEL-5; [3]) of 7.81 µM. The GI50 (NCI-H23) was 2.11 µM, the TGI (NCI-H23) was 5.38 µM and the CC50 (NCI-H23; [3]) was 26.7 µM. The GI50 (MCF7) was 1.07 µM, the TGI (MCF7) was 4.54 µM and the CC50 (MCF7; [3]) was > 100 µM. The GI50 (DU-145) was 1.62 µM, the TGI (DU-145) was 3.07 µM and the CC50 (DU-145; [3]) was 5.83 µM. It also gave a GI50 (MDA-MB-435) of 1.58 µM, a TGI (MDA-MB-435) of 3.77 µM and a CC50 (MDA-MB-435; [3]) of 9.04 µM. For the same molecule, the GI50 (A549) was 3.18 µM, the TGI (A549) was 9.98 µM and the CC50 (A549; [3]) was 34.6 µM. For the same molecule, the GI50 (HCT-15) was 1.21 µM, the TGI (HCT-15) was 3.32 µM and the CC50 (HCT-15; [3]) was 9.15 µM. The GI50 (UO-31) was 1.51 µM, the LC50 (concentration giving net 50% loss of initial cells) (UO-31) was 5.85 µM and the TGI (UO-31) was 2.97 µM. The GI50 (HCT-116) was 0.87 µM, the TGI (HCT-116) was 2.49 µM and the CC50 (HCT-116; [3]) was 6.51 µM. The GI50 (HOP-92) was 3.1 µM, the TGI (HOP-92) was 8.85 µM and the CC50 (HOP-92; [3]) was 31.1 µM. For the same molecule, the GI50 (MOLT-4) was 2.27 µM, the TGI (MOLT-4) was 8.37 µM and the CC50 (MOLT-4; [3]) was > 100 µM. For the same molecule, the GI50 (HCC 2998) was 2.1 µM, the TGI (HCC 2998) was 3.81 µM and the CC50 (HCC 2998; [3]) was 6.9 µM. For the same molecule, the GI50 (SK-MEL-28) was 1.69 µM, the LC50 (50% net cell kill) (SK-MEL-28) was 6.2 µM and the TGI (SK-MEL-28) was 3.24 µM. For the same molecule, the GI50 (SN12C) was 0.43 µM, the TGI (SN12C) was 1.96 µM and the CC50 (SN12C; [3]) was 5.82 µM. For the same molecule, the growth at 10 µM (SF-539 [2]) was -69%, the GI50 (NCI-H226) was 1.63 µM and the TGI (NCI-H226) was 3.57 µM. The GI50 (COLO 205) was 1.78 µM, the TGI (COLO 205) was 3.8 µM and the CC50 (COLO 205; [3]) was 8.11 µM. The GI50 (NCI/ADR-RES) was 1.83 µM, the LC50 (concentration giving net 50% loss of initial cells) (NCI/ADR-RES) was > 100 µM and the TGI (NCI/ADR-RES) was 5.28 µM. The GI50 (HOP-62) was 3.02 µM, the TGI (HOP-62) was 6.44 µM and the CC50 (HOP-62; [3]) was 21.5 µM. For the same molecule, the GI50 (RPMI-8226) was 0.54 µM, the TGI (RPMI-8226) was 3.12 µM and the CC50 (RPMI-8226; [3]) was > 100 µM.
